Reference: ChEMBL document CHEMBL3526050, “Elucidation of the metabolic pathways and the resulting multiple metabolites of almorexant, a dual orexin receptor antagonist, in humans” (Drug Metab Dispos, 2013)
Values joined by “and” are separate entries in the source; they are usually repeats but may differ in a detail not shown here. Equal entries are not always repeated.

Legend:
Conditions in all cases: in vivo
Plasma = assay: Drug level in plasma of healthy human treated with [14C]almorexant at 200 mg, po dosed as single dose; format: ADME, organism-based
Method in brief: (§1)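 Plasma from 6 subjects given one 200 mg oral 14C dose, pooled over at least 2 time points and acetonitrile-precipitated. Radio-LC-MS/MS used a C18 column with ammonium formate pH 4.0/acetonitrile gradient and 0.15-min fractions scintillation-counted. Peak radioactivity converted to ng-equivalents/mL to give AUC0-t. Co-eluting metabolites grouped and expressed relative to parent AUC and to total radioactivity.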

Homo sapiens [1] = assay: Drug level in healthy human treated with [14C]almorexant at 200 mg, po dosed as single dose relative to almorexant; format: ADME, organism-based; method in brief: as §1
Homo sapiens [2] = assay: AUC (0 to t) in healthy human treated with [14C]almorexant at 200 mg, po dosed as single dose; format: ADME, organism-based, Plasma; method in brief: as §1
Homo sapiens [3] = assay: Drug level in healthy human treated with [14C]almorexant at 200 mg, po dosed as single dose relative to total radioactivity; format: ADME, organism-based; method in brief: as §1
Homo sapiens [4] = assay: Tlast in healthy human treated with [14C]almorexant at 200 mg, po dosed as single dose; format: ADME, organism-based; method in brief: as §1
[5] = Tmax in healthy human at 200 mg, po dosed as single dose; format: ADME, organism-based
Method in brief: (§2)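 Plasma parent and metabolites M3, M5, M6, M8 after one 200 mg oral 14C dose in 6 fasted male subjects, sampled 0.17–240 h. Validated LC-MS/MS with penta-deuterated internal standards and positive ESI. Low range 0.4/1.0–100 ng/mL using supported liquid extraction, high range 50–1000 ng/mL using protein precipitation. Noncompartmental analysis, geometric means (95% CI), Tmax median (range).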

Homo sapiens [6] = assay: Tmax in healthy human treated with [14C]almorexant at 200 mg, po dosed as single dose; format: ADME, organism-based; method in brief: as §2
Homo sapiens [7] = assay: Half life in healthy human treated with [14C]almorexant at 200 mg, po dosed as single dose; format: ADME, organism-based; method in brief: as §2
Homo sapiens [8] = assay: AUC (0 to infinity) in healthy human treated with [14C]almorexant at 200 mg, po dosed as single dose; format: ADME, organism-based, Plasma; design: dose 200 mg, route oral, time infinity
Homo sapiens [9] = assay: Cmax in healthy human treated with [14C]almorexant at 200 mg, po dosed as single dose; format: ADME, organism-based; design: dose 200 mg, route oral
[10] = Drug level in feces of healthy human treated with [14C]almorexant at 200 mg, po dosed as single dose; format: ADME, organism-based
Method in brief: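 Feces pooled by weight across 6 subjects (0–48 to 192–332 h) and extracted three times with acetonitrile, then dried and reconstituted. Analyzed by radio-LC-MS/MS with a methanol/acetonitrile gradient and scintillation-counted fractions. Procedural recovery was 73.0%. Reported as percent of administered radioactive dose.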

Question: Which results are given for COc1cc2c(cc1OC)[C@H](CC(O)c1ccc(C(F)(F)F)cc1)N([C@@H](C(N)=O)c1ccccc1)CC2 (stereo partly specified)?
Answer: Drug metabolism (Plasma): metabolite_detected; Drug uptake (Homo sapiens [1]): 28.1%; AUCt (Homo sapiens [2]): 17.2 ng.Eq.hr/ml; Drug uptake (Homo sapiens [3]): 0.03%; Tlast (Homo sapiens [4]): 1.6 h; Tmax [5]: 1.6 h

Question: For CNC(=O)[C@@H](c1ccccc1)[n+]1ccc2cc(OC)c(OC)cc2c1CCc1ccc(C(F)(F)F)cc1, which Tmax (Homo sapiens [6]) is on record?
Answer: 0.9 h

Question: What about the t1/2 (Homo sapiens [7]) of the same molecule?
Answer: 26.3 h

Question: And the Drug metabolism (Plasma)?
Answer: metabolite_detected

Question: What about the AUC (Homo sapiens [8]) of the same molecule?
Answer: 282 ng·h/mL

Question: And the Cmax (Homo sapiens [9])?
Answer: 80.4 ng/mL

Question: What about the Drug metabolism [10] of the same molecule?
Answer: metabolite_detected

Question: For COc1cc2cc[n+]([C@@H](C(N)=O)c3ccccc3)c(CCc3ccc(C(F)(F)F)cc3)c2cc1OC, which Drug metabolism (Plasma) is on record?
Answer: metabolite_detected

Question: And the Drug metabolism [10]?
Answer: metabolite_detected

Question: What does the source list for COc1cc2c(cc1OC)[C@H](CCc1ccc(C(F)(F)F)cc1)NCC2?
Answer: Tmax (Homo sapiens [6]): 1.5 h; t1/2 (Homo sapiens [7]): 10.4 h; Drug metabolism (Plasma): metabolite_detected; Drug uptake (Homo sapiens [1]): 541%; AUCt (Homo sapiens [2]): 331 ng.Eq.hr/ml; AUC (Homo sapiens [8]): 1039 ng·h/mL; Cmax (Homo sapiens [9]): 99.4 ng/ml and 49 ng.Eq/ml; Drug uptake (Homo sapiens [3]): 0.61%; Tlast (Homo sapiens [4]): 11 h

Question: For COc1cc2c(cc1O)[C@H](CCc1ccc(C(F)(F)F)cc1)NCC2, which Drug metabolism (Plasma) is on record?
Answer: metabolite_detected

Question: With COc1cc2ccnc(CCc3ccc(C(F)(F)F)cc3)c2cc1OC as the molecule, how does the Drug metabolism (Plasma) read?
Answer: metabolite_detected

Question: With COc1cc2c(cc1OC)[C@H](CC(O)c1ccc(C(F)(F)F)cc1)NCC2 (stereo partly specified) as the molecule, how does the Drug metabolism (Plasma) read?
Answer: metabolite_detected
